Screening data: PubChem BioAssay, several laboratories
The list is not random: actives were taken first. Their share in the collection is about 1.4%.
PG9 binder: small molecules binding HIV-1 gp120 antibody PG9. TR-FRET gp120-PG9 antibody binding. inhibition, % at 6.7 µM. hit rate 0.43% among 360,000. AID 624416; in the data active = inhibition above about 8.5%
NR2E3 ag-1: agonists of human nuclear receptor NR2E3; hit rate 0.12% among 320,000; Q9Y5X4; AID 2300; GST-NR2E3/biotin-RetCOR TR-FRET, 1536-well; inhibition of corepressor binding, % at 4.78 µM;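 active = percent inhibition above the cutoff of mean plus 3 SD of all tested compounds, set per screening campaign, cut at about 20% in these data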;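 note: 0% = DMSO wells and 100% = biotin wells as full block of FRET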
Target sequence (Q9Y5X4 whole entry, looked up): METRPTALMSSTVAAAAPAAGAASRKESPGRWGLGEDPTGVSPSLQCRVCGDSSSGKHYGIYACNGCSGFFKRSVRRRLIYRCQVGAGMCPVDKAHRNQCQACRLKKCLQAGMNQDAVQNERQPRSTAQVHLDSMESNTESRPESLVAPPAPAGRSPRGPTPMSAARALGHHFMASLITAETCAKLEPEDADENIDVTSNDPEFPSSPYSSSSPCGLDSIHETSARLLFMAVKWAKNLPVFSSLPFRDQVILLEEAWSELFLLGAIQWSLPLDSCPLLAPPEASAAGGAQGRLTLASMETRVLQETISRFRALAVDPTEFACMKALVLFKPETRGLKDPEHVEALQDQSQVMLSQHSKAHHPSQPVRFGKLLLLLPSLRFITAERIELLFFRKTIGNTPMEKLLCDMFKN
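System: GST-NR2E3 and biotin-RetCOR proteins; probe or stimulus: 7 nM biotin-RetCOR; doses: compound at 4.8 µM, single dose; schedule: Compound–protein incubation for 5 h at 4 °C; detection: time-resolved FRET; read-out: percent inhibition; controls: biotin wells as high control, 0.6% DMSO wells as low control; format: 1536-well plates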
NR1D1 modulator: modulates human Rev-erb alpha binding to DNA | hit rate 0.79% among 370,000 | P20393 | Rev-erbα–FITC-DNA binding, fluorescence polarization, 90 min | activity, % at 10 µM | AID 1259318;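 active = activity above about 14%, limit read from the data; passing the limit was not always enough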;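 note: 0% = DMSO wells with 35 nM protein and 100% = DMSO wells with 750 nM protein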
NR2E3 ag-2: human photoreceptor-specific nuclear receptor agonism; AID 602229; Q9Y5X4; CHO-S Gal4-NCOR/VP16-NR2E3 two-hybrid, luciferase; hit rate 0.35% among 360,000; inhibition of corepressor binding, % at 3.98 µM;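 active = inhibition above the mean of all tested compounds plus 3 SD, cut at about 70% in these data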;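 note: 0% = DMSO with NR2E3 transfected cells and 100% = cells lacking NR2E3 construct; higher means lower luciferase signal from less NR2E3 corepressor binding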
PG9 bind confirm: confirmation of small molecules binding HIV-1 gp120 antibody PG9; shares compounds with PG9 binder; TR-FRET PG9 antibody binding, biochemical; inhibition, % at 6.7 µM; hit rate 90% among 1,500; in the data active = inhibition above about 9%
PGV04 Ab binding: counter-screen for PG9 binders: binding control antibody PGV04; shares compounds with PG9 binder; TR-FRET PGV04 antibody-gp120 binding, biochemical; inhibition, % at 6.7 µM; hit rate 95% among 1,500; in the data active = inhibition above about 9.5%
An asterisk follows results filed as active; / = not tested or not shown.

SMILES	PG9 binder	NR2E3 ag-1	NR1D1 modulator	NR2E3 ag-2	PG9 bind confirm	PGV04 Ab binding
O=C(CNS(=O)(=O)c1cccc2ccccc12)N1CCN(c2ncccn2)CC1	/	/	-2	/	/	/
N/C(=N\c1nc2ccccc2o1)NC(=O)c1ccccc1NC(=O)c1ccccc1	11*	1	18	-17	11*	19*
C=C[C@@]1(C)CC(=O)[C@]2(O)[C@@]3(C)[C@@H](O)CCC(C)(C)[C@@H]3[C@H](OC(=O)CCN(C)C)[C@H](OC(C)=O)[C@@]2(C)O1	/	/	3	/	/	/
O=[N+]([O-])c1ccc(NN=Cc2cccc3ccccc23)cc1	-1	/	1	-11	/	/
CN(CCO)c1ccc2c(c1)Oc1ccccc1CN(Cc1cn(Cc3ccc(C(F)(F)F)cc3)nn1)S2(=O)=O	/	/	-3	/	/	/
Cc1ccc(S(=O)(=O)N(CC(=O)Nc2ccccc2C(=O)O)c2ccccc2C)cc1	-3	3	-2	2	/	/
Cc1ccc(C(=O)C2=C(O)C(=O)N(CC3CCCO3)C2c2ccccc2F)o1 (stereo unspecified)	13*	12	2	-8	23*	31*
O=C(NCCc1ccccc1)c1cc(-c2ccccc2)c(N2CCOCC2)s1	2	5	-1	-18	/	/
Cc1ccc(C)c(NC(=O)CN(C)C(=O)c2cc3c(s2)CCCCC3)c1	11*	0	2	12	16*	22*
Cc1cccc(NC(=O)CSc2nc3nc4c(cc3c(=O)n2-c2ccccc2)CCCC4)c1	29*	-1	22	10	25*	39*
C=CCOc1cccc(C2C(C(=O)c3cccs3)=C(O)C(=O)N2Cc2cccnc2)c1 (stereo unspecified)	7	2	-1	4	/	/
C[C@]12CCC3c4ccc(O)cc4CCC3C1CC[C@@H]2O (stereo partly specified)	/	/	-1	/	/	/
OC[C@H]1O[C@@H](Oc2ccc3cc(Br)ccc3c2)[C@H](O)[C@@H](O)[C@H]1O	11*	9	-2	16	17*	24*
COC(=O)[C@]12C[C@H](CC(=O)NCCC(C)C)C(=O)N(Cc3ccco3)C1=C[C@H](C(C)C)O[C@@H]2C1CC1	/	/	8	/	/	/
COc1ccc(CNC(=O)c2cc3c(C)nc4ccccc4c3o2)c(OC)c1	/	0	/	99*	/	/
Cc1ccc(O)c(Nc2nc(-c3ccccc3)nc3ccccc23)c1	0	1	1	-6	/	/
Cn1c(C(=O)Nc2ccc(Cl)cc2)cc2cc(Cl)ccc21	14*	0	3	-12	9.2*	16*
Cc1ccc(NC(=O)CSc2nnc(-c3ccncc3)n2C)cc1C	17*	-1	4	5	15*	40*
CCCSc1ccc2nc(NC(=O)OC)[nH]c2c1	12*	1	10	-63	25*	36*
CC(C)C[C@H](NC1(C(=O)NCCc2c[nH]c3ccccc23)CCC1)C(=O)NCCCc1ccccc1	/	/	-4	/	/	/
CCCCC(=O)Nc1ccc(C(=O)Nc2ccc(S(=O)(=O)N3CCCC3)cc2)cc1	18*	6	9	15	19*	38*
COc1cccc(-n2nnnc2SCC(=O)Nc2ccc(C(C)=O)cc2)c1	16*	7	14	1	24*	39*
N#C/C(=C\c1c[nH]c2ccccc12)C(N)=O	0	0	7	-25	/	/
Cc1ccc(C(=O)NCCNc2nc3cc(C)c(C)cc3cc2C)cc1	8.9*	-1	17	4	18*	22*
CN(C)c1ccc(-c2cccc(C3CC=CC4C3C(=O)N(Cc3ccccc3)C4c3ccc4ccccc4c3)c2)cc1 (stereo unspecified)	26*	0	9	-51	36*	48*
SMILES	PG9 binder	NR2E3 ag-1	NR1D1 modulator	NR2E3 ag-2	PG9 bind confirm	PGV04 Ab binding
COc1ccc(C(=O)Nc2cc(-c3ccc(C)cc3)no2)cc1	14*	/	-2	-26	15*	18*
CCCC1CCC2(CC1)CCC2OC(=O)Nc1cccc(Cl)c1 (stereo unspecified)	/	/	6	/	/	/
O=S1(=O)c2ccc(Br)cc2OC[C@H](Cc2ccccc2)N1Cc1cn(CCC2OCCO2)nn1	/	/	0	/	/	/
O=C1c2c(O)cccc2C(C2OC(CO)C(O)C(O)C2O)c2cc(CO)cc(O)c21 (stereo unspecified)	/	/	0	/	/	/
CC(=O)O[C@]1(C(C)=O)CCC2C3C=C(Cl)C4=CC(=O)CC[C@]4(C)C3CC[C@@]21C (stereo partly specified)	/	/	4	/	/	/
Cc1cc(N2C(=O)C(O)=C(C(=O)c3ccco3)C2c2ccc(O)cc2)no1 (stereo unspecified)	3	10	7	-34	/	/
COc1ccc(NC(=O)c2sc(=O)n(Cc3ccc(SC)cc3)c2C)cc1OC	-2	/	-2	-28	/	/
COc1cc(C(=O)Nc2nc3ccc(C)cc3s2)ccc1OCc1c(C)noc1C	12*	4	14	-37	21*	26*
